EPA's CvTdb concentration-time database

What was measured:
rat [1] = experiment: concentration in blood after dosing; negative times count back from the end of exposure; settings: inhalation
rat [2] = experiment: concentration in blood after dosing
human = experiment: concentration in blood after dosing; negative times count back from the end of exposure; settings: dosed: ethylbenzene, 33 ppm, inhalation, duration: 7 hr
In short: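 Points were largely digitised from plot screenshots with WebPlotDigitizer or otherwise copied from tables, and they remain in the units each source reported. They come from published in vivo toxicokinetic studies and two structured collections. Sampling and analytical methods follow each source and were often not reported.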

rat [3] = experiment: amount in urine after dosing (umol); settings: dosed: tert-amyl methyl ether, 38.4 ppm, inhalation, duration: 4 hr, F344 (Harlan Winkelmann)
Rat [4] = experiment: concentration in adipose after dosing; settings: oral, Female, F344
Rat [5] = experiment: concentration in adipose after dosing; settings: 72 h; dosed: Tamoxifen citrate; 100 ug/mL; oral; Female; F344
Rat [6] = experiment: concentration in adipose after dosing; settings: 144 h; dosed: Tamoxifen; 300 ug/mL; oral; Female; F344
Rat [7] = experiment: concentration in adipose after dosing; settings: 144 h; dosed: Tamoxifen; 300 ug/mL; oral; Female; F344; remark: listed apart in the source
Rat [8] = experiment: concentration in plasma after dosing; settings: 72 h, 300 ug/mL, oral, Female, F344
Rat [9] = experiment: concentration in adipose after dosing; settings: 144 h; dosed: Tamoxifen citrate; 100 ug/mL; oral; Female; F344
Rat [10] = experiment: concentration in adipose after dosing; settings: 144 h; dosed: Tamoxifen citrate; 100 ug/mL; oral; Female; F344; remark: listed apart in the source
Rat [11] = experiment: concentration in adipose after dosing; settings: 144 h; dosed: Tamoxifen; 300 ug/mL; oral; Female; F344; remark: listed apart in the source
Rat [12] = experiment: concentration in adipose after dosing; settings: 144 h; dosed: Tamoxifen citrate; 300 ug/mL; oral; Female; F344
Rat [13] = experiment: concentration in adipose after dosing; settings: 144 h; dosed: Tamoxifen citrate; 300 ug/mL; oral; Female; F344; remark: listed apart in the source
Rat [14] = experiment: concentration in adipose after dosing; settings: 144 h; dosed: Tamoxifen citrate; 300 ug/mL; oral; Female; F344; remark: listed apart in the source

c1cc2ccc3cccc4ccc(c1)c2c34 [total 14C-pyrene]
rat [1], dosed: pyrene, male, Wistar, radiolabel
Settings | concentration in blood [ng/mL]
0.2501 h, 200 mg/m^3, duration: 95 min | 1940
0.253 h, 500 mg/m^3, duration: 95 min | 16900
0.263 h, 800 mg/m^3, duration: 95 min | 41000
0.5176 h, 500 mg/m^3, duration: 95 min | 14700
0.5339 h, 800 mg/m^3, duration: 95 min | 41000
0.8638 h, 800 mg/m^3, duration: 95 min | 43500
0.87 h, 500 mg/m^3, duration: 95 min | 12400
0.875 h, 200 mg/m^3, duration: 95 min | 1190
1.216 h, 500 mg/m^3, duration: 95 min | 9070
1.222 h, 800 mg/m^3, duration: 95 min | 42700
1.227 h, 200 mg/m^3, duration: 95 min | 1020
1.722 h, 500 mg/m^3, duration: 95 min | 6760
1.724 h, 800 mg/m^3, duration: 95 min | 34600
1.733 h, 200 mg/m^3, duration: 95 min | 990
2.225 h, 500 mg/m^3, duration: 95 min | 5300
2.235 h, 800 mg/m^3, duration: 95 min | 30300
2.245 h, 200 mg/m^3, duration: 95 min | 837
2.901 h, 200 mg/m^3, duration: 95 min | 773
2.91 h, 800 mg/m^3, duration: 95 min | 24100
2.926 h, 500 mg/m^3, duration: 95 min | 4130
3.568 h, 800 mg/m^3, duration: 95 min | 21000
3.582 h, 200 mg/m^3, duration: 95 min | 714
3.588 h, 500 mg/m^3, duration: 95 min | 3380
4.567 h, 800 mg/m^3, duration: 95 min | 15500
4.569 h, 200 mg/m^3, duration: 95 min | 695
4.577 h, 500 mg/m^3, duration: 95 min | 3050
6.023 h, 800 mg/m^3, duration: 95 min | 11100
6.027 h, 500 mg/m^3, duration: 95 min | 2510
7.481 h, 800 mg/m^3, duration: 95 min | 9810
32 min, 200 mg/m^3, duration: 95 min | 1460
34 s, 500 mg/m^3, duration: 95 min | 15900
79 s, 200 mg/m^3, duration: 95 min | 2240

rat [1], dosed: pyrene, male, Wistar, radiolabel, during exposure
Settings | concentration in blood [ng/mL]
-28 s, 800 mg/m^3, duration: 95 min | 40700
-1.353 h, 200 mg/m^3, duration: 95 min | 659
-1.349 h, 500 mg/m^3, duration: 95 min | 2480
-1.122 h, 500 mg/m^3, duration: 95 min | 6670
-1.119 h, 800 mg/m^3, duration: 95 min | 8210
-1.09 h, 200 mg/m^3, duration: 95 min | 1400
-0.7764 h, 800 mg/m^3, duration: 95 min | 19900
-0.7622 h, 200 mg/m^3, duration: 95 min | 2040
-0.7591 h, 500 mg/m^3, duration: 95 min | 10200
-0.4362 h, 800 mg/m^3, duration: 95 min | 29200
-0.434 h, 200 mg/m^3, duration: 95 min | 2250
-0.4242 h, 500 mg/m^3, duration: 95 min | 12700

CCc1ccccc1 [ethylbenzene]
rat [2], dosed: ethylbenzene, 50 ppm, inhalation, duration: 4 hr
Settings | concentration in blood [ng/mL]
0.4948 h | 531
0.9897 h | 315
1.498 h | 193
1.993 h | 146
272 s | 821

human
Settings | concentration in blood [ng/mL]
0.4921 h | 254
0.9902 h | 197

human, during exposure
Settings | concentration in blood [ng/mL]
-1.491 h | 518
-0.514 h | 497

CC(C)(O)CC(=O)O [3-hydroxy-3-methyl butyrate]
rat [3]
Settings | amount in urine
6.001 h | 0.652
12.07 h | 0.695
18.1 h | 0.787
24.1 h | 0.425
30 h | 0.178
36.09 h | 0.517
42.12 h | 0.736
48.11 h | 0.23

C=CC#N [acrylonitrile]
rat [2], dosed: acrylonitrile, inhalation, duration: 3 hr, male, Sprague-Dawley
Settings | concentration in blood [ng/mL]
0.103 h, 186 ppm | 329
0.1717 h, 291 ppm | 588
0.1772 h, 186 ppm | 250
0.1774 h, 254 ppm | 263
0.2565 h, 291 ppm | 287
0.2613 h, 254 ppm | 235
0.2676 h, 186 ppm | 115
90 s, 254 ppm | 1640
94 s, 291 ppm | 1960
110 s, 186 ppm | 911
337 s, 291 ppm | 926
345 s, 254 ppm | 473

rat [2], dosed: acrylonitrile, iv, male, Fisher 344 CDF(F344)/CrlBR
Settings | concentration in blood [ng/mL]
0.1675 h, 84 mg/kg | 28200
0.1682 h, 3.4 mg/kg | 740
0.1683 h, 55 mg/kg | 27200
0.1717 h, 47 mg/kg | 13400
0.2068 h, 55 mg/kg | 21000
0.208 h, 3.4 mg/kg | 430
0.2102 h, 47 mg/kg | 11800
0.2128 h, 84 mg/kg | 27300
0.2495 h, 3.4 mg/kg | 259
0.2506 h, 55 mg/kg | 17400
0.2512 h, 84 mg/kg | 22400
0.2575 h, 47 mg/kg | 10900
0.5008 h, 55 mg/kg | 6770
0.5014 h, 3.4 mg/kg | 140
0.5026 h, 47 mg/kg | 3040
0.5056 h, 84 mg/kg | 11300
0.6636 h, 55 mg/kg | 3100
0.6706 h, 47 mg/kg | 1600
0.6711 h, 84 mg/kg | 6700
0.9964 h, 55 mg/kg | 393
1.005 h, 47 mg/kg | 287
1.006 h, 84 mg/kg | 1590
1.248 h, 55 mg/kg | 396
1.25 h, 47 mg/kg | 244
1.25 h, 84 mg/kg | 532
182 s, 3.4 mg/kg | 4950
183 s, 55 mg/kg | 71400
188 s, 84 mg/kg | 156000
196 s, 47 mg/kg | 52800
303 s, 55 mg/kg | 47200
306 s, 3.4 mg/kg | 3110
307 s, 84 mg/kg | 88300
309 s, 47 mg/kg | 38100

CC/C(=C(/c1ccc(O)cc1)c1ccc(OCCN(C)C)cc1)c1ccccc1 [trans-4-Hydroxytamoxifen]
concentration in adipose [ng/g], Rat [4]
Settings | 72 h | 144 h
dosed: Tamoxifen citrate, 100 ug/mL | 8.8 | 4.35
dosed: Tamoxifen citrate, 300 ug/mL | – | 2.96
dosed: Tamoxifen, 300 ug/mL | – | 2.96

Settings | concentration in adipose [ng/g]
Rat [5] | 5.3
Rat [6] | 5.1
Rat [7] | 9.08
Rat [9] | 5.04
Rat [10] | 6.12
Rat [11] | 10.3
Rat [12] | 9.08
Rat [13] | 5.1
Rat [14] | 10.3

Rat [8]
Settings | concentration in plasma [ng/mL]
dosed: Tamoxifen | 1.87
dosed: Tamoxifen citrate | 1.87

O=C[O-] [formate]
rat [2], dosed: methanol, 100 mg/kg, iv, male, CDF(F344)/CrlBR
Settings | concentration in blood [ng/mL]
0.1321 h | 3240
0.4419 h | 3230
0.9757 h | 3130
1.457 h | 3580
1.923 h | 2560
2.94 h | 2070
4.456 h | 1030
5.99 h | 73.9
7.984 h | 1330
119 s | 740

ClC(Cl)(Cl)Cl [carbon tetrachloride]
concentration in blood [ng/mL], rat [1], dosed: carbon tetrachloride, duration: 120 min
Settings | 100 ppm | 1000 ppm
0.1277 h | 401 | 4510
0.2902 h | 401 | –
0.305 h | – | 4270
0.4232 h | 340 | –
0.4675 h | – | 4510
0.6891 h | 240 | –
0.7039 h | – | 4750
0.9551 h | 240 | –
0.9698 h | – | 3670
1.457 h | 240 | –
1.472 h | – | 2640
1.96 h | – | 2860
1.975 h | 140 | –
2.462 h | 140 | 1020
2.965 h | 140 | 1060
3.954 h | 40.1 | –
3.969 h | – | 761
4.944 h | 40.1 | –
4.974 h | – | 701
5.979 h | 20 | –
5.993 h | – | 441
7.013 h | – | 220
7.988 h | – | 220
8.993 h | – | 240
9.983 h | – | 160
194 s | – | 6310
247 s | 501 | 5190

rat [1], dosed: carbon tetrachloride, duration: 120 min, during exposure
Settings | concentration in blood [ng/mL]
-179 s, 1000 ppm | 11200
-125 s, 100 ppm | 681
-1.941 h, 1000 ppm | 5690
-1.867 h, 1000 ppm | 7110
-1.852 h, 100 ppm | 441
-1.793 h, 100 ppm | 601
-1.69 h, 100 ppm | 741
-1.675 h, 1000 ppm | 7550
-1.527 h, 100 ppm | 481
-1.498 h, 1000 ppm | 6170
-1.276 h, 1000 ppm | 7510
-1.261 h, 100 ppm | 421
-1.054 h, 1000 ppm | 6930
-1.025 h, 100 ppm | 561
-0.8032 h, 100 ppm | 601
-0.7884 h, 1000 ppm | 7730
-0.5668 h, 1000 ppm | 8190
-0.5372 h, 100 ppm | 461
-0.3008 h, 100 ppm | 881
-0.2861 h, 1000 ppm | 10000
